Data reported in ChEMBL document CHEMBL4257452, “A mini-library system to investigate non-essential residues of lipid-phosphatidylserine (PS) binding peptide-peptoid hybrid PPS1” (Medchemcomm, 2017).
Active and inactive are the calls of the source. No cut-off for these calls is given here. Starred links: 1 amine or outer side, 2 acyl side, 3 side chain; linkers in the order of their positions; H or OH if unused. Positions of bridges follow the written chain, without caps; N, C: chain ends. Non-standard residues stand in square brackets, D forms with d. Residues, ends and D or L forms follow the SMILES beside them. Chains are numbered I, II in the order given. Gly(N-CH2CH2C6H4-4Cl) = O=C(O)CNCCc1ccc(Cl)cc1; Gly(N-piperonyl) = O=C(O)CNCc1ccc2c(c1)OCO2; Gly(Nα-4-Cl-benzyl) = O=C(O)CNCc1ccc(Cl)cc1; N(4-MeOBn)Gly = COc1ccc(CNCC(=O)O)cc1; X3 = CC(c1ccccc1)N(CC(=O)[*:2])[*:1]; Gly(NCH2CH2Ph) = O=C(O)CNCCc1ccccc1; Gly(N-(CH2)3OMe) = COCCCNCC(=O)O; Nrpe = C[C@@H](NCC(=O)O)c1ccccc1; Gly(N-propargyl) = C#CCNCC(=O)O; Gly(N-cPent) = O=C(O)CNC1CCCC1

Tested on: HCC4017
Assay: Cytotoxicity against human HCC4017 cells assessed as reduction in cell viability at 20 uM after 24 hrs by MTS assay
Assay type: functional, cell-based
Method in brief: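 HCC4017 cells (RPMI, 5% FBS) and HBEC-3KT normal lung cells (KSFM with recombinant human EGF and bovine pituitary extract) were plated at 10 000 cells/well in triplicate and left to adhere overnight. They were exposed to 1 or 20 μM compound for 24 h. MTS reagent was then added for 2 h and absorbance read at 490 nm. Viability is % of untreated control wells.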

SMILES | Activity
COc1ccc(CN(CC(=O)N(CC(=O)N[C@@H](CCCCN)C(=O)N[C@H](CCCCN)C(=O)N[C@@H](CCSC)C(=O)NCCCC[C@H](NC(=O)[C@H](CCSC)NC(=O)[C@@H](CCCCN)NC(=O)[C@H](CCCCN)NC(=O)CN(Cc2ccc3c(c2)OCO3)C(=O)CN(Cc2ccc(OC)cc2)C(=O)CN(C(=O)CN(Cc2ccc3c(c2)OCO3)C(=O)CN[C@H](C)c2ccccc2)[C@H](C)c2ccccc2)C(N)=O)Cc2ccc3c(c2)OCO3)C(=O)CN(C(=O)CN(Cc2ccc3c(c2)OCO3)C(=O)CN[C@H](C)c2ccccc2)[C@H](C)c2ccccc2)cc1 (I: H-[Nrpe][Gly(N-piperonyl)][Nrpe][N(4-MeOBn)Gly][Gly(N-piperonyl)]K[dK]MK-NH2 / II: H-[Nrpe][Gly(N-piperonyl)][Nrpe][N(4-MeOBn)Gly][Gly(N-piperonyl)]K[dK]M; amide I:9-II:C) | Active
COc1ccc(CN(CC(=O)NC(C)C(=O)NC(CCCCN)C(=O)NC(CCCCN)C(=O)NC(CCSC)C(=O)NCCCCC(NC(=O)C(CCSC)NC(=O)C(CCCCN)NC(=O)C(CCCCN)NC(=O)C(C)NC(=O)CN(Cc2ccc(OC)cc2)C(=O)CN(C(=O)CN(Cc2ccc3c(c2)OCO3)C(=O)CNC(C)c2ccccc2)C(C)c2ccccc2)C(N)=O)C(=O)CN(C(=O)CN(Cc2ccc3c(c2)OCO3)C(=O)CNC(C)c2ccccc2)C(C)c2ccccc2)cc1 (stereo not drawn) (I: H-[X3][Gly(N-piperonyl)][X3][N(4-MeOBn)Gly]AKKMK-NH2 / II: H-[X3][Gly(N-piperonyl)][X3][N(4-MeOBn)Gly]AKKM; amide I:9-II:C; configuration not given here) | Active
COc1ccc(CN(CC(=O)NC(CC(=O)O)C(=O)NC(CCCCN)C(=O)NC(CCCCN)C(=O)NC(CCSC)C(=O)NCCCCC(NC(=O)C(CCSC)NC(=O)C(CCCCN)NC(=O)C(CCCCN)NC(=O)C(CC(=O)O)NC(=O)CN(Cc2ccc(OC)cc2)C(=O)CN(C(=O)CN(Cc2ccc3c(c2)OCO3)C(=O)CNC(C)c2ccccc2)C(C)c2ccccc2)C(N)=O)C(=O)CN(C(=O)CN(Cc2ccc3c(c2)OCO3)C(=O)CNC(C)c2ccccc2)C(C)c2ccccc2)cc1 (stereo not drawn) (I: H-[X3][Gly(N-piperonyl)][X3][N(4-MeOBn)Gly]DKKMK-NH2 / II: H-[X3][Gly(N-piperonyl)][X3][N(4-MeOBn)Gly]DKKM; amide I:9-II:C; configuration not given here) | inactive
COc1ccc(CN(CC(=O)NC(CC(C)C)C(=O)NC(CCCCN)C(=O)NC(CCCCN)C(=O)NC(CCSC)C(=O)NCCCCC(NC(=O)C(CCSC)NC(=O)C(CCCCN)NC(=O)C(CCCCN)NC(=O)C(CC(C)C)NC(=O)CN(Cc2ccc(OC)cc2)C(=O)CN(C(=O)CN(Cc2ccc3c(c2)OCO3)C(=O)CNC(C)c2ccccc2)C(C)c2ccccc2)C(N)=O)C(=O)CN(C(=O)CN(Cc2ccc3c(c2)OCO3)C(=O)CNC(C)c2ccccc2)C(C)c2ccccc2)cc1 (stereo not drawn) (I: H-[X3][Gly(N-piperonyl)][X3][N(4-MeOBn)Gly]LKKMK-NH2 / II: H-[X3][Gly(N-piperonyl)][X3][N(4-MeOBn)Gly]LKKM; amide I:9-II:C; configuration not given here) | Active
COc1ccc(CN(CC(=O)N2CCCC2C(=O)NC(CCCCN)C(=O)NC(CCCCN)C(=O)NC(CCSC)C(=O)NCCCCC(NC(=O)C(CCSC)NC(=O)C(CCCCN)NC(=O)C(CCCCN)NC(=O)C2CCCN2C(=O)CN(Cc2ccc(OC)cc2)C(=O)CN(C(=O)CN(Cc2ccc3c(c2)OCO3)C(=O)CNC(C)c2ccccc2)C(C)c2ccccc2)C(N)=O)C(=O)CN(C(=O)CN(Cc2ccc3c(c2)OCO3)C(=O)CNC(C)c2ccccc2)C(C)c2ccccc2)cc1 (stereo not drawn) (I: H-[X3][Gly(N-piperonyl)][X3][N(4-MeOBn)Gly]PKKMK-NH2 / II: H-[X3][Gly(N-piperonyl)][X3][N(4-MeOBn)Gly]PKKM; amide I:9-II:C; configuration not given here) | Active
COc1ccc(CN(CC(=O)NC(C(=O)NC(CCCCN)C(=O)NC(CCCCN)C(=O)NC(CCSC)C(=O)NCCCCC(NC(=O)C(CCSC)NC(=O)C(CCCCN)NC(=O)C(CCCCN)NC(=O)C(NC(=O)CN(Cc2ccc(OC)cc2)C(=O)CN(C(=O)CN(Cc2ccc3c(c2)OCO3)C(=O)CNC(C)c2ccccc2)C(C)c2ccccc2)C(C)C)C(N)=O)C(C)C)C(=O)CN(C(=O)CN(Cc2ccc3c(c2)OCO3)C(=O)CNC(C)c2ccccc2)C(C)c2ccccc2)cc1 (stereo not drawn) (I: H-[X3][Gly(N-piperonyl)][X3][N(4-MeOBn)Gly]VKKMK-NH2 / II: H-[X3][Gly(N-piperonyl)][X3][N(4-MeOBn)Gly]VKKM; amide I:9-II:C; configuration not given here) | Active
COc1ccc(CN(CC(=O)NC(Cc2ccc(O)cc2)C(=O)NC(CCCCN)C(=O)NC(CCCCN)C(=O)NC(CCSC)C(=O)NCCCCC(NC(=O)C(CCSC)NC(=O)C(CCCCN)NC(=O)C(CCCCN)NC(=O)C(Cc2ccc(O)cc2)NC(=O)CN(Cc2ccc(OC)cc2)C(=O)CN(C(=O)CN(Cc2ccc3c(c2)OCO3)C(=O)CNC(C)c2ccccc2)C(C)c2ccccc2)C(N)=O)C(=O)CN(C(=O)CN(Cc2ccc3c(c2)OCO3)C(=O)CNC(C)c2ccccc2)C(C)c2ccccc2)cc1 (stereo not drawn) (I: H-[X3][Gly(N-piperonyl)][X3][N(4-MeOBn)Gly]YKKMK-NH2 / II: H-[X3][Gly(N-piperonyl)][X3][N(4-MeOBn)Gly]YKKM; amide I:9-II:C; configuration not given here) | Active
COCCCN(CC(=O)NC(CCCCN)C(=O)NC(CCCCN)C(=O)NC(CCSC)C(=O)NCCCCC(NC(=O)C(CCSC)NC(=O)C(CCCCN)NC(=O)C(CCCCN)NC(=O)CN(CCCOC)C(=O)CN(Cc1ccc(OC)cc1)C(=O)CN(C(=O)CN(Cc1ccc2c(c1)OCO2)C(=O)CNC(C)c1ccccc1)C(C)c1ccccc1)C(N)=O)C(=O)CN(Cc1ccc(OC)cc1)C(=O)CN(C(=O)CN(Cc1ccc2c(c1)OCO2)C(=O)CNC(C)c1ccccc1)C(C)c1ccccc1 (stereo not drawn) (I: H-[X3][Gly(N-piperonyl)][X3][N(4-MeOBn)Gly][Gly(N-(CH2)3OMe)]KKMK-NH2 / II: H-[X3][Gly(N-piperonyl)][X3][N(4-MeOBn)Gly][Gly(N-(CH2)3OMe)]KKM; amide I:9-II:C; configuration not given here) | Active
COc1ccc(CN(CC(=O)N(CCc2ccc(Cl)cc2)CC(=O)NC(CCCCN)C(=O)NC(CCCCN)C(=O)NC(CCSC)C(=O)NCCCCC(NC(=O)C(CCSC)NC(=O)C(CCCCN)NC(=O)C(CCCCN)NC(=O)CN(CCc2ccc(Cl)cc2)C(=O)CN(Cc2ccc(OC)cc2)C(=O)CN(C(=O)CN(Cc2ccc3c(c2)OCO3)C(=O)CNC(C)c2ccccc2)C(C)c2ccccc2)C(N)=O)C(=O)CN(C(=O)CN(Cc2ccc3c(c2)OCO3)C(=O)CNC(C)c2ccccc2)C(C)c2ccccc2)cc1 (stereo not drawn) (I: H-[X3][Gly(N-piperonyl)][X3][N(4-MeOBn)Gly][Gly(N-CH2CH2C6H4-4Cl)]KKMK-NH2 / II: H-[X3][Gly(N-piperonyl)][X3][N(4-MeOBn)Gly][Gly(N-CH2CH2C6H4-4Cl)]KKM; amide I:9-II:C; configuration not given here) | Active
COc1ccc(CN(CC(=O)N(CC(=O)NC(CCCCN)C(=O)NC(CCCCN)C(=O)NC(CCSC)C(=O)NCCCCC(NC(=O)C(CCSC)NC(=O)C(CCCCN)NC(=O)C(CCCCN)NC(=O)CN(C(=O)CN(Cc2ccc(OC)cc2)C(=O)CN(C(=O)CN(Cc2ccc3c(c2)OCO3)C(=O)CNC(C)c2ccccc2)C(C)c2ccccc2)C2CCCC2)C(N)=O)C2CCCC2)C(=O)CN(C(=O)CN(Cc2ccc3c(c2)OCO3)C(=O)CNC(C)c2ccccc2)C(C)c2ccccc2)cc1 (stereo not drawn) (I: H-[X3][Gly(N-piperonyl)][X3][N(4-MeOBn)Gly][Gly(N-cPent)]KKMK-NH2 / II: H-[X3][Gly(N-piperonyl)][X3][N(4-MeOBn)Gly][Gly(N-cPent)]KKM; amide I:9-II:C; configuration not given here) | Active
C#CCN(CC(=O)NC(CCCCN)C(=O)NC(CCCCN)C(=O)NC(CCSC)C(=O)NCCCCC(NC(=O)C(CCSC)NC(=O)C(CCCCN)NC(=O)C(CCCCN)NC(=O)CN(CC#C)C(=O)CN(Cc1ccc(OC)cc1)C(=O)CN(C(=O)CN(Cc1ccc2c(c1)OCO2)C(=O)CNC(C)c1ccccc1)C(C)c1ccccc1)C(N)=O)C(=O)CN(Cc1ccc(OC)cc1)C(=O)CN(C(=O)CN(Cc1ccc2c(c1)OCO2)C(=O)CNC(C)c1ccccc1)C(C)c1ccccc1 (stereo not drawn) (I: H-[X3][Gly(N-piperonyl)][X3][N(4-MeOBn)Gly][Gly(N-propargyl)]KKMK-NH2 / II: H-[X3][Gly(N-piperonyl)][X3][N(4-MeOBn)Gly][Gly(N-propargyl)]KKM; amide I:9-II:C; configuration not given here) | Active
COc1ccc(CN(CC(=O)N(CCc2ccccc2)CC(=O)NC(CCCCN)C(=O)NC(CCCCN)C(=O)NC(CCSC)C(=O)NCCCCC(NC(=O)C(CCSC)NC(=O)C(CCCCN)NC(=O)C(CCCCN)NC(=O)CN(CCc2ccccc2)C(=O)CN(Cc2ccc(OC)cc2)C(=O)CN(C(=O)CN(Cc2ccc3c(c2)OCO3)C(=O)CNC(C)c2ccccc2)C(C)c2ccccc2)C(N)=O)C(=O)CN(C(=O)CN(Cc2ccc3c(c2)OCO3)C(=O)CNC(C)c2ccccc2)C(C)c2ccccc2)cc1 (stereo not drawn) (I: H-[X3][Gly(N-piperonyl)][X3][N(4-MeOBn)Gly][Gly(NCH2CH2Ph)]KKMK-NH2 / II: H-[X3][Gly(N-piperonyl)][X3][N(4-MeOBn)Gly][Gly(NCH2CH2Ph)]KKM; amide I:9-II:C; configuration not given here) | Active
COc1ccc(CN(CC(=O)N(CC(=O)NC(CCCCN)C(=O)NC(CCCCN)C(=O)NC(CCSC)C(=O)NCCCCC(NC(=O)C(CCSC)NC(=O)C(CCCCN)NC(=O)C(CCCCN)NC(=O)CN(Cc2ccc(Cl)cc2)C(=O)CN(Cc2ccc(OC)cc2)C(=O)CN(C(=O)CN(Cc2ccc3c(c2)OCO3)C(=O)CNC(C)c2ccccc2)C(C)c2ccccc2)C(N)=O)Cc2ccc(Cl)cc2)C(=O)CN(C(=O)CN(Cc2ccc3c(c2)OCO3)C(=O)CNC(C)c2ccccc2)C(C)c2ccccc2)cc1 (stereo not drawn) (I: H-[X3][Gly(N-piperonyl)][X3][N(4-MeOBn)Gly][Gly(Nα-4-Cl-benzyl)]KKMK-NH2 / II: H-[X3][Gly(N-piperonyl)][X3][N(4-MeOBn)Gly][Gly(Nα-4-Cl-benzyl)]KKM; amide I:9-II:C; configuration not given here) | Active
